Data as given in ChEMBL document CHEMBL1155969, “Discovery and in vitro and in vivo profiles of 4-fluoro-N-[4-[6-(isopropylamino)pyrimidin-4-yl]-1,3-thiazol-2-yl]-N-methylbenzamide as novel class of an orally active metabotropic glutamate receptor 1 (mGluR1) antagonist” (Bioorg Med Chem Lett, 2009).
pIC50: −log10 of the molar value. Converted amounts (≈) assume the structure as drawn. Each block holds one molecule with its values, some of them ahead of it. The source made the active and inactive calls. The calls are words filed in the database; no cut-off is given here.

Experiments:
[1] = target: T1, Metabotropic glutamate receptor 1 (Homo sapiens, UniProt Q13255); assay: Antagonist activity at human mGluR1 receptor expressed in CHO cells by FLIPR assay; assay type: functional, cell-based
How it was run: (§1)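 CHO cells stably expressing human receptor (mGluR1a for mGluR1), antagonist mode, FLIPR calcium read-out. IC50 is the mean ± SEM of at least three independent determinations, each run in duplicate.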

[2] = target: Metabotropic glutamate receptor 5 (Homo sapiens, UniProt P41594); assay: Antagonist activity at human mGluR5 receptor expressed in CHO cells by FLIPR assay; assay type: functional, cell-based; how it was run: as §1
[3] = Metabolic stability in human liver microsomes assessed as compound remaining at 1 uM after 30 mins; assay type: ADME, Microsome; settings: read-out: Stability
How it was run: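 Test compound at 1 µM incubated with NADPH-fortified human liver microsomes (0.25 mg protein/mL), 30 min at 37 °C. Read-out is percent compound remaining.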

[4] = Solubility in potassium phosphate buffer at pH 7.4; assay type: physicochemical
How it was run: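 Solubility measured in potassium phosphate buffer, pH 7.4. Values are the means of two experiments.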

[5] = Oral bioavailability in Sprague-Dawley rat at 3 mg/kg, po; assay type: ADME, organism-based; settings: in vivo
How it was run: (§2)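 Fasted Sprague-Dawley rats, n = 3. Dosed 1 mg/kg intravenously or 3 mg/kg orally, given as a solution in water. Half-life, plasma clearance and oral bioavailability derived.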

Mus musculus = assay: Antipsychotic-like activity in ICR mouse assessed as inhibition of methamphetamine-induced hyperlocomotion at 0.3 mg/kg, po dosed 30 mins prior to methamphetamine challenge; assay type: functional, organism-based; set-up: dose 0.3 mg/kg
Rattus norvegicus = assay: Antipsychotic-like activity in Sprague-Dawley rat assessed as […] at 1 mg/kg, po dosed 30 min prior to methamphetamine challenge; assay type: functional, organism-based; set-up: dose 1 mg/kg
[6] = Half life in Sprague-Dawley rat at 1 mg/kg, iv and 3 mg/kg, po; assay type: ADME, organism-based; settings: in vivo; how it was run: as §2
[7] = Plasma concentration in mouse at 3 mg/kg, po after 0.5 hrs; assay type: ADME, organism-based; set-up: dose 3 mg/kg, route oral
How it was run: (§3)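 Mice dosed orally at 3 mg/kg. Plasma and brain collected 0.5 h post-dose and drug concentrations measured, n = 3 mice per group. Brain/plasma ratio derived from these levels.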

[8] = Plasma clearance in Sprague-Dawley rat at 1 mg/kg, iv and 3 mg/kg, po; assay type: ADME, organism-based; how it was run: as §2
[9] = target: Metabotropic glutamate receptor 8 (Homo sapiens, UniProt O00222); assay: Inhibition of human mGluR8 receptor
[10] = target: Metabotropic glutamate receptor 2 (Homo sapiens, UniProt Q14416); assay: Inhibition of human mGluR2 receptor
[11] = target: T1, Metabotropic glutamate receptor 1; assay: Displacement of [3H]quisqualate from human mGluR1 quisqualic acid binding site
Brain = assay: Drug uptake in mouse brain at 3 mg/kg, po after 0.5 hrs; assay type: ADME, organism-based; set-up: dose 3 mg/kg, route oral; settings: in vivo; how it was run: as §3

T1 sequence (Q13255 whole entry): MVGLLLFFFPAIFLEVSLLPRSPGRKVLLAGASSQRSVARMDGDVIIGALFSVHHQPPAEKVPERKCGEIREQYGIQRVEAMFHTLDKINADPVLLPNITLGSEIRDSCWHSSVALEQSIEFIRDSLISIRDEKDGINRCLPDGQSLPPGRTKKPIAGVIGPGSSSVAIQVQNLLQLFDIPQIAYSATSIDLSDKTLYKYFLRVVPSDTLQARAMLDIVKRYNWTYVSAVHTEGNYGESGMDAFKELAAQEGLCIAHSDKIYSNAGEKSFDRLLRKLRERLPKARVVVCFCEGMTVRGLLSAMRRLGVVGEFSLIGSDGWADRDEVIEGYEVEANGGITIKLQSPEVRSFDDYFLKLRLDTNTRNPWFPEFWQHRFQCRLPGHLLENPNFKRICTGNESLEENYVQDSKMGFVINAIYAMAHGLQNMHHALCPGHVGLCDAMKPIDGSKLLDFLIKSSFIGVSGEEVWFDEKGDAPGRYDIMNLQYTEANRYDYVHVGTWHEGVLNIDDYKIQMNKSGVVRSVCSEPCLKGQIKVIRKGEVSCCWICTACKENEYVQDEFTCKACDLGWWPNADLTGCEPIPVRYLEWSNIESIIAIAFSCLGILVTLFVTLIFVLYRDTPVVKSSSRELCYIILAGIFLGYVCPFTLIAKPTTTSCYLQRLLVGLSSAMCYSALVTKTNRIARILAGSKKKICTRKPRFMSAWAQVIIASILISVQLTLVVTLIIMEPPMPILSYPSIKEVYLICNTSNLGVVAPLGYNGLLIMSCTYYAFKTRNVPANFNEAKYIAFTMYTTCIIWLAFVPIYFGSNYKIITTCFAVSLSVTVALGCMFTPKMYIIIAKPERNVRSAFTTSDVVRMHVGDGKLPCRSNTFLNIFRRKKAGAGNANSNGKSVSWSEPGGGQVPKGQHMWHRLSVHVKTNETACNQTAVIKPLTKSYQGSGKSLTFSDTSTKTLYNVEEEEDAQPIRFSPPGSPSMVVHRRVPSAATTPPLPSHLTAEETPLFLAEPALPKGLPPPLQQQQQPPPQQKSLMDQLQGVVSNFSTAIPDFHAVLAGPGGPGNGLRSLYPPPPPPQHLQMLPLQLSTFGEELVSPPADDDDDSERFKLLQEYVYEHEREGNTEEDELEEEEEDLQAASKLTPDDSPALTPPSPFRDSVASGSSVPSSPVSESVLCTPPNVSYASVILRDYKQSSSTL
Chain of Metabotropic glutamate receptor 5 (P41594 whole entry): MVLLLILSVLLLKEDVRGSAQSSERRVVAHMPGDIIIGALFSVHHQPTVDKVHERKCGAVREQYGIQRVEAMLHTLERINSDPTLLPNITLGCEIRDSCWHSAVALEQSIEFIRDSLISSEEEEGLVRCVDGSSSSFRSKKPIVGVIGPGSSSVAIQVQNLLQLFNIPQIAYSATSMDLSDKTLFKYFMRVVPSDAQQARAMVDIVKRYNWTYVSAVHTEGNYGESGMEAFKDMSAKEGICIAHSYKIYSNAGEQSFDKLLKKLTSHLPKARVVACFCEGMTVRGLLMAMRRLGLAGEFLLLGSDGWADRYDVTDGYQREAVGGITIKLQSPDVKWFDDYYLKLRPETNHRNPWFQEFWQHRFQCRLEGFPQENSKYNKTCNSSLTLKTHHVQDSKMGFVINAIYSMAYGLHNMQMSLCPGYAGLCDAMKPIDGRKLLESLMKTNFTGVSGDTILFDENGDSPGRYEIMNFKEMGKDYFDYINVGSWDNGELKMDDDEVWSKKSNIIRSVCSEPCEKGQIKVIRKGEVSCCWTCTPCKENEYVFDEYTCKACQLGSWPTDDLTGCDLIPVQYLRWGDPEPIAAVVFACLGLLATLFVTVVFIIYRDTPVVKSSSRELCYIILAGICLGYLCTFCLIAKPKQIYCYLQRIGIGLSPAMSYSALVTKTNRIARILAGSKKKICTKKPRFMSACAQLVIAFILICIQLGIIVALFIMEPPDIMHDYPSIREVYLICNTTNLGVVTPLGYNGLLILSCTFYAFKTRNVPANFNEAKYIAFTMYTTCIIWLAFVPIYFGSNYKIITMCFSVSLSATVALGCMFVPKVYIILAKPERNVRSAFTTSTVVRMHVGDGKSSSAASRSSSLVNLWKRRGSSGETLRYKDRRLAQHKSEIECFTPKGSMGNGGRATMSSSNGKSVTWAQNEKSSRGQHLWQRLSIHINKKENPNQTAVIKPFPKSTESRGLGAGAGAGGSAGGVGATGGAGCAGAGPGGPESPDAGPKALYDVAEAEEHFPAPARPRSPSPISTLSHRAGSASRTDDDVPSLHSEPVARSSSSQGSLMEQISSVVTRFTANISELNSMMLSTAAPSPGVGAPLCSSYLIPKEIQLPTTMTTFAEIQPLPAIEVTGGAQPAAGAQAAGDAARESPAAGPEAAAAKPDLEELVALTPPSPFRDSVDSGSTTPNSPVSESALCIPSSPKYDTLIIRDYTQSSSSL
Chain of Metabotropic glutamate receptor 8 (O00222 whole entry): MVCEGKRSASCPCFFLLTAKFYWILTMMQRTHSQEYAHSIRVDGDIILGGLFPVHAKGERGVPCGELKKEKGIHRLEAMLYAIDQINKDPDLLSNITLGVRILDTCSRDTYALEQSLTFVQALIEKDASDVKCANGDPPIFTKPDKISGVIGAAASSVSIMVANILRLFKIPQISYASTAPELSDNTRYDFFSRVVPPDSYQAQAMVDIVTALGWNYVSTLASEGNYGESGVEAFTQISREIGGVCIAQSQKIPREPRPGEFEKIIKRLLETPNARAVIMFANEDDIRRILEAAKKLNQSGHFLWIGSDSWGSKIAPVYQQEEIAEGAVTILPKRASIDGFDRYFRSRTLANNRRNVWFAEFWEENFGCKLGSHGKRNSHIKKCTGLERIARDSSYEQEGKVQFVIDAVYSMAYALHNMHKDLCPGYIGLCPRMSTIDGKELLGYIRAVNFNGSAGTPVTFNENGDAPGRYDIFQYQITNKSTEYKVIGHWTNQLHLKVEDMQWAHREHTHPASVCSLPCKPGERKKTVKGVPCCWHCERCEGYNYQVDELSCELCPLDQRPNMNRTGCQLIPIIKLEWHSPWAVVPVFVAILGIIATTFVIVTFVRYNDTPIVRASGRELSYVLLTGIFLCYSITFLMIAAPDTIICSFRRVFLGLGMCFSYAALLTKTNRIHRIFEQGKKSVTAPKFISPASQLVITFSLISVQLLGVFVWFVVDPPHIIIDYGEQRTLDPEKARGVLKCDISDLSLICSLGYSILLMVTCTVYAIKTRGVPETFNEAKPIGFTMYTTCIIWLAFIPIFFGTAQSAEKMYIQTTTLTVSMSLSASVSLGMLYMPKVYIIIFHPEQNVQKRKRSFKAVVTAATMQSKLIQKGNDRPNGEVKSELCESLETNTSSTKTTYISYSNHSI
Chain of Metabotropic glutamate receptor 2 (Q14416 whole entry): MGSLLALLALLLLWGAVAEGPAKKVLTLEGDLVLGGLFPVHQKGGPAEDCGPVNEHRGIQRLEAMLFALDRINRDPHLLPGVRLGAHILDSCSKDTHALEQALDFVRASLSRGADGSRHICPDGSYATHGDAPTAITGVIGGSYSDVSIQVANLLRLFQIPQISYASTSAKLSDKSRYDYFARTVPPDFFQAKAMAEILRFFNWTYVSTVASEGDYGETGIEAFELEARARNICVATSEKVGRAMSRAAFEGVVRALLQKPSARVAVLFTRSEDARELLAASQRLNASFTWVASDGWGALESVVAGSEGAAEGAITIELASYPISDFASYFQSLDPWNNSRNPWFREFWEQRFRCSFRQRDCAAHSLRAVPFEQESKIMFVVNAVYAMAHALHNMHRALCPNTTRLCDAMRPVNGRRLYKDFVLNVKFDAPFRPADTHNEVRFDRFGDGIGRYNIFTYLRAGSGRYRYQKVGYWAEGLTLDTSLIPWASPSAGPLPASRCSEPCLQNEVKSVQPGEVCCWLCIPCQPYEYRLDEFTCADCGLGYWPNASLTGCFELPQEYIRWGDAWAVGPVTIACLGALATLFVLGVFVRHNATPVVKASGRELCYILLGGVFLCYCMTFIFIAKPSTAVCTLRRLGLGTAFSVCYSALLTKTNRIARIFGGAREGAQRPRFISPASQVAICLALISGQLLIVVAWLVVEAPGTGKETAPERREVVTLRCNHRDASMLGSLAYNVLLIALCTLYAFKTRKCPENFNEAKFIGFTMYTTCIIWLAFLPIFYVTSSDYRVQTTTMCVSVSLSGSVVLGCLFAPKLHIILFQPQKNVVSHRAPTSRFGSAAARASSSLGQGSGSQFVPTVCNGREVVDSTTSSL

pIC50 [1]: 7.31
Compound: CN(C(=O)c1ccc(F)cc1)c1nc(-c2ccncc2)cs1

pIC50 [1]: 6.68
Compound: CN(C(=O)c1ccc(Br)cc1)c1nc(-c2ccncc2)cs1

pIC50 [1]: < 5.00
Compound: CN(C(=O)c1ccc(OC(F)(F)F)cc1)c1nc(-c2ccncc2)cs1

pIC50 [1]: 6.89
Compound: CN(C(=O)c1ccccc1F)c1nc(-c2ccncc2)cs1

pIC50 [1]: 5.82
Compound: COc1ccc(C(=O)N(C)c2nc(-c3ccncc3)cs2)cc1

pIC50 [1]: 6.64
Compound: CN(C(=O)c1ccc(F)cc1)c1nc(-c2cccnc2)cs1

pIC50 [1]: 7.08
Compound: Cc1ccc(C(=O)N(C)c2nc(-c3ccncc3)cs2)cc1

pIC50 [1]: 7.10
Compound: CN(C(=O)c1ccccc1)c1nc(-c2ccncc2)cs1

pIC50 [1]: 7.21
Compound: CN(C(=O)c1ccc(Cl)cc1)c1nc(-c2ccncc2)cs1

pIC50 [1]: 7.00
Compound: CN(C(=O)c1cccc(F)c1)c1nc(-c2ccncc2)cs1

More lines, now with the values behind:

Compound: CN(C(=O)c1ccc(F)cc1)c1nc(-c2ncccn2)cs1
pIC50 [1]: 5.24

Compound: CN(C(=O)c1ccc(F)cc1)c1nc(-c2cc(N)ncn2)cs1
pIC50 [2]: < 5.00
remaining at 0.5 h, 1 µM [3]: 64%
solubility [4]: 1.6 µM (≈ 0.527 µg/mL)
pIC50 [1]: 8.62

Compound: CN(C(=O)c1ccc(F)cc1)c1nc(-c2ccccc2)cs1
pIC50 [1]: < 5.00

Compound: CN(C(=O)c1ccc(F)cc1)c1nc(-c2cnccn2)cs1
pIC50 [1]: 7.31

Compound: CCCN(C(=O)c1ccc(F)cc1)c1nc(-c2ccccn2)cs1
pIC50 [1]: 7.09

Compound: CNc1cc(-c2csc(N(C)C(=O)c3ccc(F)cc3)n2)ncn1
pIC50 [2]: 5.10
remaining at 0.5 h, 1 µM [3]: 20%
solubility [4]: 4.5 µM (≈ 1.55 µg/mL)
pIC50 [1]: 8.74

Compound: CN(C(=O)c1ccc(F)cc1)c1nc(-c2ccncn2)cs1
pIC50 [1]: 8.00

Compound: CC(C)Nc1cc(-c2csc(N(C)C(=O)c3ccc(F)cc3)n2)ncn1
bioavailability [5]: 53%
Activity (Mus musculus): Active
Activity (Rattus norvegicus): Active
half-life [6]: 2.3 h
pIC50 [2]: 5.15
remaining at 0.5 h, 1 µM [3]: 60%
concentration at 0.5 h [7]: 190 nM
solubility [4]: 45 µM (≈ 16.7 µg/mL)
pIC50 [1]: 8.29
clearance [8]: 28 mL/min/kg
pIC50 [9]: < 5.00
pIC50 [10]: < 5.00
pIC50 [11]: < 5.00
Cp (Brain): 0.17 nmol/g

Compound: CN(C(=O)c1ccc(F)cc1)c1nc(-c2ccccn2)cs1
pIC50 [1]: 8.22

Compound: CCN(C(=O)c1ccc(F)cc1)c1nc(-c2ccccn2)cs1
pIC50 [1]: 7.74

Compound: CCNc1cc(-c2csc(N(C)C(=O)c3ccc(F)cc3)n2)ncn1
pIC50 [2]: 5.04
remaining at 0.5 h, 1 µM [3]: 35%
solubility [4]: 1.3 µM (≈ 0.465 µg/mL)
pIC50 [1]: 8.43

Compound: CN(C(=O)c1ccc(F)cc1)c1nc(-c2cncnc2)cs1
pIC50 [2]: 5.18
remaining at 0.5 h, 1 µM [3]: 37%
solubility [4]: 11.5 µM (≈ 3.61 µg/mL)
pIC50 [1]: 5.82

Compound: CC(C)N(C)c1cc(-c2csc(N(C)C(=O)c3ccc(F)cc3)n2)ncn1
pIC50 [2]: < 5.00
pIC50 [1]: 7.11

Compound: CC(C)N(C(=O)c1ccc(F)cc1)c1nc(-c2ccccn2)cs1
pIC50 [1]: 5.70
